{"source": "ChEMBL document CHEMBL3769384", "about": "“Discovery of Tetrahydropyrazolopyridine as Sphingosine 1-Phosphate Receptor 3 (S1P3)-Sparing S1P1 Agonists Active at Low Oral Doses” (J Med Chem, 2016)", "key": {"[1]": {"molecular_target": "Cytochrome P450 2C9 (Homo sapiens, UniProt P11712)", "sequence (P11712 whole entry, canonical isoform)": "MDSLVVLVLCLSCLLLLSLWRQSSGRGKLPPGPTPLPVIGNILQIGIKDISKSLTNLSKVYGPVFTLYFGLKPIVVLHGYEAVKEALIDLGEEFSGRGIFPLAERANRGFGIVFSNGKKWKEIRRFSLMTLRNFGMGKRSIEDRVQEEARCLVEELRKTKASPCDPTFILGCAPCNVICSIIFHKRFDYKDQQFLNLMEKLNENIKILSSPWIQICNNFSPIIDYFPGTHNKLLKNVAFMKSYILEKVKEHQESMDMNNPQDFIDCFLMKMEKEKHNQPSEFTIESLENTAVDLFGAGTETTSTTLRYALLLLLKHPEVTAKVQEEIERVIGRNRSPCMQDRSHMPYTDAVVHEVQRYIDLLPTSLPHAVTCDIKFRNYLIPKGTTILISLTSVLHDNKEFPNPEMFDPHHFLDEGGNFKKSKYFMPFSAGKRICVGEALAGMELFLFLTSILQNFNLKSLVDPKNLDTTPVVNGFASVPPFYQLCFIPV", "test": "Inhibition of CYP2C9 (unknown origin) coexpressed in Escherichia coli with human NADPH reductase using 7-methoxy-4-trifluoromethylcoumarin-3-acetic acid as substrate after 10 mins by fluorescence assay", "format": "ADME", "summary_of_the_method": "(§1)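 Recombinant CYP co-expressed in E. coli with human NADPH reductase, incubated with an isoform-specific pro-fluorescent substrate and compound (nine concentrations, 0.1-100 µM) plus a 0.2 mM NADPH regenerating system for 10 min at 37°C. Fluorescent metabolite formation was monitored.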"}, "[2]": {"molecular_target": "Cytochrome P450 2C19 (Homo sapiens, UniProt P33261)", "sequence (P33261 whole entry)": "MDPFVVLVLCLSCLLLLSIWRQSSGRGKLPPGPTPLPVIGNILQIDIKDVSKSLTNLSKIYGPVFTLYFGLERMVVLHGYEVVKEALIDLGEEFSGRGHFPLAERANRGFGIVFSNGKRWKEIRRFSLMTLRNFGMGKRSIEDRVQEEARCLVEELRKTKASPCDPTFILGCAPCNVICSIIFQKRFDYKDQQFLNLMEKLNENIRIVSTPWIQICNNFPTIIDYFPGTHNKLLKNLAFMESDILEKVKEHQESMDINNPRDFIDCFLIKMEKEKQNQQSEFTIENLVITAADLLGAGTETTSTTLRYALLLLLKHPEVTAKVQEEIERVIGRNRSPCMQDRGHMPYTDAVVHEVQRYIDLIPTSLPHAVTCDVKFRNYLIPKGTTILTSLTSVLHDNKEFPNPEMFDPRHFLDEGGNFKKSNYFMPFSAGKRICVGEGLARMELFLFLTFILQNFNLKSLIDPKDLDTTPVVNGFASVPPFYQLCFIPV", "test": "Inhibition of CYP2C19 (unknown origin) coexpressed in Escherichia coli with human NADPH reductase using 3-butyryl-7-methoxycoumarin as substrate after 10 mins by fluorescence assay", "format": "ADME", "summary_of_the_method": "as §1"}, "[3]": {"molecular_target": "Sphingosine 1-phosphate receptor 1 (Homo sapiens, UniProt P21453)", "sequence (P21453 whole entry, the tested form may be a part)": "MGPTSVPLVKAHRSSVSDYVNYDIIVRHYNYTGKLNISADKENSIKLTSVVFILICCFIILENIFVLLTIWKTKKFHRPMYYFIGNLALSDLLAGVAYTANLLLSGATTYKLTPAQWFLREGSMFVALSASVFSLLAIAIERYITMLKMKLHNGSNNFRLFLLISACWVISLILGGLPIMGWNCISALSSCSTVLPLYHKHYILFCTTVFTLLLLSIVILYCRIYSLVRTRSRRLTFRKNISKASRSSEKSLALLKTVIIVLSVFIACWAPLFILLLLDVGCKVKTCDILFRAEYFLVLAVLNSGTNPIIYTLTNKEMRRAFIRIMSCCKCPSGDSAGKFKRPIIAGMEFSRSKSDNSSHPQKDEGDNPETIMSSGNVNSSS", "test": "Agonist activity at human S1P1 receptor expressed in CHO-K1 EDG1 cells by beta-arrestin recruitment assay", "format": "cell-based", "summary_of_the_method": "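CHO-K1 cells stably expressing beta-arrestin 2 and S1P1 fused to complementing beta-galactosidase fragments; grown to 80% confluency, harvested enzyme-free, resuspended in HEPES/BSA assay buffer pH 7.4. Cells at 1x10^4/well added to compound in DMSO, 90 min at 37°C/5% CO2, then 15 min at room temperature; chemiluminescent detection mix 60 min at room temperature, luminescence read.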"}, "[4]": {"molecular_target": "T1, Cytochrome P450 1A2 (Homo sapiens, UniProt P05177)", "T1 sequence (P05177 whole entry)": "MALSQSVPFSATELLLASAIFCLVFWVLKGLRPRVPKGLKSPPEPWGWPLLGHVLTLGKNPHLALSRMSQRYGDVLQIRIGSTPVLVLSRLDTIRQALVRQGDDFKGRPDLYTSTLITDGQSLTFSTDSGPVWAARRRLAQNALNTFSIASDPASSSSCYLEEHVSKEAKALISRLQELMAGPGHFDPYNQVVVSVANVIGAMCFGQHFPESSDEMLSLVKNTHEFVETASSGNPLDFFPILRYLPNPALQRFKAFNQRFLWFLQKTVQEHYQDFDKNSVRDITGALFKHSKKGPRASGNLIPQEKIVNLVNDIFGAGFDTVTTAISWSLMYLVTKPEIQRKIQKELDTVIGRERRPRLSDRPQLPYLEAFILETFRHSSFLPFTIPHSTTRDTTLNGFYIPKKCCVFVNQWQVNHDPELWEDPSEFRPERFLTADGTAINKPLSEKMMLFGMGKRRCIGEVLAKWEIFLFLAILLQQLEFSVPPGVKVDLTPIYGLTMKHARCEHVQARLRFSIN", "test": "Inhibition of CYP1A2 (unknown origin) coexpressed in Escherichia coli with human NADPH reductase using ethoxyresorufin as substrate after 10 mins by fluorescence assay", "format": "ADME", "summary_of_the_method": "as §1"}, "[5]": {"system": "Hepatocyte", "test": "Intrinsic clearance in CD1 mouse hepatocytes at 0.5 uM after 2 hrs by LC-MS/MS analysis", "format": "ADME, cell-based", "summary_of_the_method": "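Compound at 0.5 µM incubated with pooled cryopreserved hepatocytes (0.7 million cells/mL) in Williams Medium E at 37°C under CO2/O2. Supernatants analysed by LC-MS/MS. CLi was derived from a first-order rate constant, scaled with 1.2x10^8 cells/g liver (human, rat, mouse) or 2.4x10^8 cells/g liver (dog).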"}, "[6]": {"molecular_target": "Sphingosine 1-phosphate receptor 2 (Homo sapiens, UniProt O95136)", "sequence (O95136 whole entry)": "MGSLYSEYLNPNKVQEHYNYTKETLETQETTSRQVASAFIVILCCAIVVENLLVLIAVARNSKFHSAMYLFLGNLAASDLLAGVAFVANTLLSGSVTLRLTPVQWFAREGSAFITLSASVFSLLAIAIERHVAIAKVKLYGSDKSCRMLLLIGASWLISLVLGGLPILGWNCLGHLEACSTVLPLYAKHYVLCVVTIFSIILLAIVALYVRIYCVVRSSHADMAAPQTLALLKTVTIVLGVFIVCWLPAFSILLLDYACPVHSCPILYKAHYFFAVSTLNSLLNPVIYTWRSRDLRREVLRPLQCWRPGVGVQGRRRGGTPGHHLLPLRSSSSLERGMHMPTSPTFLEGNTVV", "test": "Agonist activity at human S1P2 receptor expressed in Saccharomyces cerevisiae after 24 hrs by reporter gene assay", "summary_of_the_method": "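S. cerevisiae with integrated S1P2 under the GPD promoter, seeded at 0.02 OD600 in histidine-free minimal medium with 5 mM 3-aminotriazole and 100 µM fluorescein-di-(β-D-glucopyranoside). Agonist-driven growth was read as fluorescein fluorescence (ex 485/em 535 nm) after 24 h at 30°C.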"}}}
{"smiles": "Cc1c2c(nn1-c1nnc(-c3ccc(OC(C)C)c(Cl)c3)s1)CCN(CCC(=O)O)C2", "values": [{"measurement": "IC50", "setting": "[1]", "value": "> 50", "unit": "µM"}, {"measurement": "IC50", "setting": "[2]", "value": "> 50", "unit": "µM"}, {"measurement": "EC50", "setting": "[3]", "value": 0.00158, "unit": "µM"}, {"measurement": "IC50", "setting": "[4]", "value": "> 50", "unit": "µM"}, {"measurement": "CLH", "setting": "[5]", "value": "< 0.85", "unit": "mL/min/g"}, {"measurement": "EC50", "setting": "[6]", "value": "> 31.6", "unit": "µM"}]}
